Measurements: ChEMBL document CHEMBL6134765, “Rapid identification of novel indolylarylsulfone derivatives as potent HIV-1 NNRTIs via miniaturized CuAAC click-chemistry-based combinatorial libraries” (RSC Med Chem, 2025)

Experiments:
[1] = test system: Human immunodeficiency virus 1; assay: Antiviral activity against HIV-1 harboring L100I mutant infected in human MT4 cells assessed as inhibition of virus induced cytotoxicity incubated for 5 days by spectrophometry based MTT assay; format: functional, organism-based; settings: Human immunodeficiency virus 1, MT4, 120 h
Summary of the method: (§1)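 MT-4 cells (from Dr. N. Yamamoto, Yamaguchi University) infected with single-mutant (L100I, K103N, Y181C, Y188L, E138K) or double-mutant (F227L/V106A; RES056 = K103N/Y181C) HIV-1 strains. Protection against virus-induced cytotoxicity was read by the MTT method. EC50 is the concentration giving 50% protection of the cell cultures.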

[2] = test system: Human immunodeficiency virus 1; assay: Antiviral activity against HIV-1 harboring E138K mutant infected in human MT4 cells assessed as inhibition of virus induced cytotoxicity incubated for 5 days by spectrophometry based MTT assay; format: functional, organism-based; settings: Human immunodeficiency virus 1, MT4, 120 h; summary of the method: as §1
[3] = Selectivity index, ratio of CC50 for cytotoxicity against human MT4 cells to EC50 for antiviral activity against wild-type HIV-1 IIIB infected in human MT4 cells; format: toxicity, cell-based; settings: read-out: Ratio CC50/EC50
Summary of the method: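 Selectivity index is calculated as CC50 (mock-infected MT-4, MTT) divided by EC50 (HIV-1 IIIB protection of MT-4, MTT).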

[4] = test system: Human immunodeficiency virus 1; assay: Antiviral activity against HIV-1 harboring Y181C mutant infected in human MT4 cells assessed as inhibition of virus induced cytotoxicity incubated for 5 days by spectrophometry based MTT assay; format: functional, organism-based; settings: Human immunodeficiency virus 1, MT4, 120 h; summary of the method: as §1
[5] = test system: Human immunodeficiency virus 1; assay: Antiviral activity against HIV-1 harboring RES056 mutant infected in human MT4 cells assessed as inhibition of virus induced cytotoxicity incubated for 5 days by spectrophometry based MTT assay; format: functional, organism-based; settings: Human immunodeficiency virus 1, MT4, 120 h; summary of the method: as §1
[6] = test system: Human immunodeficiency virus 1; assay: Antiviral activity against HIV-1 harboring K103N mutant infected in human MT4 cells assessed as inhibition of virus induced cytotoxicity incubated for 5 days by spectrophometry based MTT assay; format: functional, organism-based; settings: Human immunodeficiency virus 1, MT4, 120 h; summary of the method: as §1
[7] = test system: Human immunodeficiency virus 2; assay: Antiviral activity against HIV-2 ROD infected in human MT4 cells incubated for 5 days by spectrophotometry based MTT assay; format: functional, organism-based; settings: Human immunodeficiency virus 2, ROD, MT4, 120 h
Summary of the method: (§2)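 MTT protection assay in MT-4 cells infected with HIV-1 IIIB or HIV-2 ROD. EC50 is the compound concentration giving 50% protection of the cultures against virus-induced cytotoxicity.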

[8] = Cytotoxicity against human MT4 cells assessed as reduction in cell viability incubated for 5 days by MTT assay; format: toxicity, cell-based; settings: time 5 day
Summary of the method: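 Mock-infected MT-4 cultures were read by MTT for cell viability. CC50 is the concentration that reduces viability by 50%.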

[9] = test system: Human immunodeficiency virus 1; assay: Antiviral activity against HIV-1 harboring F227L/V106A double mutant infected in human MT4 cells assessed as inhibition of virus induced cytotoxicity incubated for 5 days by spectrophometry based MTT assay; format: functional, organism-based; settings: Human immunodeficiency virus 1, MT4, 120 h; summary of the method: as §1
[10] = molecular target: Human immunodeficiency virus type 1 reverse transcriptase (Human immunodeficiency virus 1) (UniProt Q72547); assay: Inhibition of recombinant HIV-1 reverse transcriptase at 0.66 mM incubated for 1 hr by ELISA relative to control
Summary of the method: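 Each library compound was tested directly as the crude click mixture (diluted in DMSO to 2 mM per well) against HIV-1 RT at 0.66 mM, using an ELISA-based RT kit following the kit protocol. Blank controls held DMSO, TBTA, CuSO4·5H2O and sodium ascorbate. Inhibition is expressed as a percentage.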

[11] = test system: Human immunodeficiency virus 1; assay: Antiviral activity against HIV-1 harboring Y188L mutant infected in human MT4 cells assessed as inhibition of virus induced cytotoxicity incubated for 5 days by spectrophometry based MTT assay; format: functional, organism-based; settings: Human immunodeficiency virus 1, MT4, 120 h; summary of the method: as §1
[12] = test system: Human immunodeficiency virus 1; assay: Antiviral activity against wild-type HIV-1 IIIB infected in human MT4 cells incubated for 5 days by spectrophometry based MTT assay; format: functional, organism-based; settings: Human immunodeficiency virus 1, IIIB, MT4, 120 h; summary of the method: as §2

| Compound | EC50 [1] [nM] | EC50 [2] [nM] | selectivity ratio [3] | EC50 [4] [nM] | EC50 [5] [nM] | EC50 [6] [nM] | EC50 [7] [nM] | CC50 at 120 h [8] [nM] | EC50 [9] [nM] | inhibition [10] [%] | EC50 [11] [nM] | EC50 [12] [nM] |
| --- | --- | --- | --- | --- | --- | --- | --- | --- | --- | --- | --- | --- |
| Cc1cc(C)cc(S(=O)(=O)c2c(C(=O)NCc3cn(CC(=O)Nc4ccc(Br)cc4)nn3)[nH]c3ccc(Cl)cc23)c1 | 380 | 150 | 231 | 540 | > 15800 | 1500 | > 15800 | 15800 | 1870 | > 85 | 4080 | 68 |
| Cc1cc(C)cc(S(=O)(=O)c2c(C(=O)NCc3cn(CCCc4ccccc4)nn3)[nH]c3ccc(Cl)cc23)c1 | 1870 | 1390 | 302 | 2710 | > 117000 | 3250 | > 117000 | 117000 | 9700 | > 85 | > 117000 | 390 |
| Cc1cc(C)cc(S(=O)(=O)c2c(C(=O)NCc3cn(Cc4ccccc4[N+](=O)[O-])nn3)[nH]c3ccc(Cl)cc23)c1 | 150 | 150 | > 9120 | 290 | > 194000 | 510 | > 216000 | > 216000 | 1560 | > 85 | 20800 | 24 |
| COC(=O)Cn1cc(CNC(=O)c2[nH]c3ccc(Cl)cc3c2S(=O)(=O)c2cc(C)cc(C)c2)nn1 | 220 | 170 | 143 | 800 | > 6460 | 140 | > 6460 | 6460 | 1070 | > 85 | 11700 | 45 |
| Cc1cc(C)cc(S(=O)(=O)c2c(C(=O)NCc3cn(CSc4ccccc4)nn3)[nH]c3ccc(Cl)cc23)c1 | 150 | 180 | > 5510 | 670 | > 221000 | 240 | > 221000 | > 221000 | 810 | > 85 | 15800 | 40 |
